{"source": "ChEMBL document CHEMBL3351398", "about": "“Discovery of a Potent and Selective DGAT1 Inhibitor with a Piperidinyl-oxy-cyclohexanecarboxylic Acid Moiety” (ACS Med Chem Lett, 2014)", "key": {"Salmonella typhimurium": {"tested_on": "Salmonella typhimurium", "test": "Induction of mutagenicity in Salmonella typhimurium TA100 assessed as increase in number of revertants in presence of metabolic activation", "type": "toxicity, organism-based", "settings": "salmonella enterica subsp. enterica serovar typhimurium", "procedure,_shortened": "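Microbial reverse-mutation (Ames) test in strains TA1535, TA98 and TA100, with and without metabolic activation. The concentration range was 30 to 5000 μg/plate. A positive call required a 2-fold or greater increase in revertants relative to the solvent control.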"}, "[1]": {"test": "Plasma concentration in Sprague-Dawley rat at 3 mg/kg, po dosed 2 hrs before lipid challenge and measured at 4 hrs by lipid tolerance test", "type": "ADME, organism-based", "design": "dose 3 mg/kg, route oral", "procedure,_shortened": "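Rat lipid tolerance test at oral doses of 1 and 3 mpk. Reduction of lipid excursion was normalized to a reference DGAT1 inhibitor given at 10 mpk, set as 100%. Plasma drug levels were the parent and its cis isomer combined, measured 4 h after oral dosing.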"}}}
{"compound": "O=C(O)[C@H]1CC[C@H](OC2CCN(c3ccc(-c4nc5cc(C(F)(F)F)ccc5[nH]4)cn3)CC2)CC1", "values": [{"measurement": "Activity", "setting": "Salmonella typhimurium", "value": "Non-toxic"}, {"measurement": "concentration at 4 h", "setting": "[1]", "value": 58, "unit": "nM"}]}
